# Rows were chosen to be rich in hits. Some 1.9% of all compounds tested hit in one or more screens of this group.
# TDP2 inh – blocks human TDP2 phosphodiesterase activity; inhibition, % at 12.8 µM; 370,000 compounds, 0.34% hits; recombinant TDP2, T5PNP hydrolysis, p-nitrophenol absorbance 415 nm; O95551;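 active = inhibition above the mean of all tested compounds plus 3 SD, set per campaign, cut at about 25% in these data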;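 also: 0% = DMSO with enzyme and 100% = buffer with substrate but no TDP2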
#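 Material: recombinant human TDP2; quantity: TDP2 enzyme at 120 nM final; medium: Tris-HCl pH 7.5 with MgCl2; compound: single concentration, 12.8 µM nominal, with 1% DMSO; incubation: 2 h enzyme incubation at 37 °C; signal: epi absorbance; measure: percent inhibition; benchmarks: high control without enzyme, low control DMSO plus TDP2; repeats: singlicate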
# LEDGF integ inh – blocks HIV-1 LEDGF/p75-dependent DNA integration; TR-FRET IN-LEDGF/p75 DNA integration, Eu/Cy5; inhibition, % at 3.7 µM; 370,000 compounds, 0.64% hits;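 active = inhibition above the screen-wide mean plus 3 SD, cut at about 13% in these data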;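 also: signal is the Cy5 over europium emission ratio at 671 and 618 nm; 0% = plate median of compound wells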
# Rin1-Abl PPI inh – inhibitors of human Rin1-Abl protein interaction | 360,000 compounds, 0.4% hits | AID 588664 | P00519+Q13671 | inhibition, % at 7.35 µM | TR-FRET Rin1/Abl binding, biochemical; in the data active = inhibition above about 5%, passing the limit was not always enough
# MBD2 inh – MBD2-methylated oligo binding inhibition | TR-FRET, MBD2 binding to methylated oligonucleotide | AID 686964 | inhibition, % at 4.4 µM | 370,000 compounds, 0.31% hits | Q9UBB5; in the data active = inhibition above about 13%
# UHRF1 binding – blocks human UHRF1 binding to methylated DNA; Q96T88; UHRF1 binding to methylated oligo, TR-FRET; inhibition, % at 4.4 µM; 370,000 compounds, 0.75% hits; in the data active = inhibition above about 21%;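 also: UHRF1 SRA domain binding a hemimethylated CpG hairpin DNA probe; 0% = median of test compound wells and 100% = reference inhibitor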
# IN multimer act – counter-screen for LEDGF/p75 integration inhibitors: HIV-1 integrase multimerization activators; shares compounds with LEDGF integ inh; TR-FRET HIV-1 integrase multimerization, biochemical; activation, % at 7.7 µM; 2,000 compounds, 17% hits; in the data active = activation above about 8.9%
# TRFRET interf – TR-FRET optical interference, LEDGF/p75 integration counter-screen | shares compounds with LEDGF integ inh | 2,000 tested, under 10 active | TR-FRET optical interference counterscreen, HIV-1 IN multimerization | AID 1053135 | inhibition, % at 7.7 µM;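 active = inhibition above the mean over all tested compounds plus 3 SD, which no compound reached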;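 also: 0% = integrase with antibodies and DMSO and 100% = antibodies without integrase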
# IN-LEDGF confirm – confirmation of HIV-1 LEDGF/p75-dependent integration inhibitors; shares compounds with LEDGF integ inh; TR-FRET LEDGF/p75-dependent HIV-1 integration, biochemical; inhibition, % at 3.7 µM; 2,000 compounds, 36% hits; AID 1053136; in the data active = inhibition above about 14%
# Numbers without * were called inactive; . = not tested or not shown.
SMILES,TDP2 inh,LEDGF integ inh,Rin1-Abl PPI inh,MBD2 inh,UHRF1 binding,IN multimer act,TRFRET interf,IN-LEDGF confirm
COc1ccccc1-n1c(SCC(N)=O)nnc1-c1ccc(S(=O)(=O)N2CCCCC2)cc1,-17,0,-1,2,3,.,.,.
COc1ccc2c(c1)CN1CN(CC(C)C)S(=O)(=O)CC21 (configuration not stated),13,3,.,1,-5,.,.,.
CCC(C)NC(=O)c1ccc(CSCc2ccccc2Cl)o1 (configuration not stated),16,-1,1,3,-3,.,.,.
Nc1ccc(O)cc1C(=O)OCC(=O)c1ccc(C2CCCCC2)cc1,7,15*,3,5,-2,0,0,0
CCN(C)C1CN(Cc2cn(CCCOC)nn2)S(=O)(=O)C1 (configuration not stated),3,0,.,0,7,.,.,.
Oc1c(CN2CCOCC2)cc(CN2CCOCC2)c(O)c1CN1CCOCC1,-2,20*,5,-2,-5,2,-8,-2
O=Cc1coc2ccc3ccccc3c2c1=O,-3,16*,-2,0,2,0,0,54*
COC(=O)C1CN(Cc2ccc(F)cc2)CCS(=O)(=O)N1Cc1cn(Cc2ccc(F)cc2)nn1 (configuration not stated),4,-2,.,3,9,.,.,.
Cc1nc2sc(C(c3ccco3)N3CCN(c4cccc(Cl)c4)CC3)c(O)n2n1 (configuration not stated),-16,20*,-3,4,4,0,0,5
O=C(Nc1ccc(Br)cc1)C1Cc2ccccc2O/C1=N\O (configuration not stated),9,2,0,4,0,.,.,.
COc1ccc2[nH]c(=O)c(CN(C(=O)C(C)C)c3ccccc3OC)cc2c1,10,19*,-3,-6,2,1,-6,-15
C=CCN1[C@H](CC(C)C)COc2cc(F)ccc2S1(=O)=O,-2,-3,.,5,1,.,.,.
Cc1c(Br)c([N+](=O)[O-])nn1CCCC(=O)N1CCN(c2ccccc2)CC1,1,2,-1,-5,-3,.,.,.
CC(=O)N1CCN(C(=O)c2ccc(CNC(=O)c3cccc(Br)c3)cc2)CC1,10,4,.,2,-1,.,.,.
COc1ccc(Cn2c(NC(=O)c3ccccc3)nc(Cc3ccccc3)c2Cc2ccccc2)cc1,-5,14*,.,-1,-3,0,2,14*
Cc1ccc(C)n1-c1sc2c(c1C(=O)O)CCCC2,16,25*,-1,12,46*,1,-3,25*
Cc1nn(CCC(=O)NNC(=O)NCc2ccccc2)c(C)c1[N+](=O)[O-],-2,-1,.,4,-2,.,.,.
CCN(Cc1ccccc1)c1cc2c(c3c1ccn3C)C1CCC2O1 (configuration not stated),13,13*,1,2,-2,1,-7,-10
O=C(NCc1ccncc1)Nc1ccc(Cc2ccc(NC(=O)NCc3ccncc3)cc2)cc1,-10,1,3,-1,-1,.,.,.
Cn1c(SCC(=O)OCc2ccccc2)nnc1-c1ccco1,-4,-1,-2,6,9,.,.,.
C#CCOCCOCCOCCNc1nc(N2CCN(C(=O)[C@H]([C@@H](C)CC)n3cc(CCCCN)nn3)CC2)nc(N2CCN(C(=O)[C@H](Cc3ccc(O)cc3)n3cc(CCO)nn3)CC2)n1,-1,2,.,4,5,.,.,.
Cc1ccc(-c2cc(C(=O)O)c3cc(Br)ccc3n2)o1,-9,14*,-6,2,9,16*,-57,7
CCOC(=O)C1=C(N)n2c(s/c(=C\c3ccco3)c2=O)=C(C(=O)OC(C)C)C1c1ccco1 (configuration not stated),4,51*,2,12,21*,2,-6,-1

# Bioassay records deposited in PubChem BioAssay by The Scripps Research Institute Molecular Screening Center.
